The values below come from ChEMBL document CHEMBL1124310, “Antiinflammatory 2,6-di-tert-butyl-4-(2-arylethenyl)phenols” (J Med Chem, 1989).

The subject of test [1] is Rattus norvegicus. Briefly: Inhibitory activity against developing adjuvant-induced arthritis (Dev AA) in rat at 5 mg/kg concentration; decrease in paw volume statistically significant compared to control. It counts as functional.
For test [2], the target named is T1, Polyunsaturated fatty acid 5-lipoxygenase (Homo sapiens) (UniProt P09917).
T1 sequence (whole entry): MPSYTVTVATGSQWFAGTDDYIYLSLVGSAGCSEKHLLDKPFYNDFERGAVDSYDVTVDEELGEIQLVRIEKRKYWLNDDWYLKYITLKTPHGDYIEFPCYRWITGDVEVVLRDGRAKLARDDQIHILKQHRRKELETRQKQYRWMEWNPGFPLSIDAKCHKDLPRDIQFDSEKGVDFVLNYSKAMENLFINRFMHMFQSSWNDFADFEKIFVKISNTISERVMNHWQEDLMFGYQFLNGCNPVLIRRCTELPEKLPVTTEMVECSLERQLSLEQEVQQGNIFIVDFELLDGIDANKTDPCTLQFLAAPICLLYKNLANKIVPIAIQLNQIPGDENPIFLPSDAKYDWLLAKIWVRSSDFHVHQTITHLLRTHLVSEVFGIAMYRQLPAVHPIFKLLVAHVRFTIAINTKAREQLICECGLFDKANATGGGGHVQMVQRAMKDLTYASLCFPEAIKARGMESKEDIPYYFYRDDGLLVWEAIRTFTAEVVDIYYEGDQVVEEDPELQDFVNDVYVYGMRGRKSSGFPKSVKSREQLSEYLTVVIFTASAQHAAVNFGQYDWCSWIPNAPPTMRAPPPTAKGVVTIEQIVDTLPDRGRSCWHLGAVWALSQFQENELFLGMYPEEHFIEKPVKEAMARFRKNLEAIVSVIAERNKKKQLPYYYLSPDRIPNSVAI
Briefly: Inhibitory activity against lipoxygenase (LO) at 1 uM concentration. In a few lines:
(§1)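 Human peripheral blood leukocytes (5 × 10^6/0.5 mL) in pH 7.2 phosphate buffer with 0.6 mM Ca2+ and 1.0 mM Mg2+ incubated with compound for 15 min at 37 °C with shaking. 5-HETE band area measured as % of total radioactivity. Inhibition = (1 − cmd/cntl) × 100; single determination in duplicate; ANOVA, p<0.05.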

The target of test [3] is T1, Polyunsaturated fatty acid 5-lipoxygenase (Homo sapiens). Briefly: Inhibitory activity against lipoxygenase (LO) at 10 uM concentration. In a few lines: as §1
In test [4] the test system is Rattus norvegicus. Put plainly: Inhibitory activity against developing adjuvant-induced arthritis (Dev AA) in rat at 50 mg/kg concentration. Type of test: functional.
Test [5] deals with Cyclooxygenase (Homo sapiens, UniProt P35354+P23219). Put plainly: Inhibitory activity against Prostaglandin G/H synthase from human platelets was determined.

Turning to `CC(C)(C)c1cc(/C=C/c2cccs2)cc(C(C)(C)C)c1O`, the inhibition in vivo (usually how much of the control response was suppressed) at 5 mg/kg in test [1] is 57%. For the same molecule, the inhibition (commonly the percentage by which the read-out fell short of the control) in test [2] is 25%; in test [3] it was 88%. Also, the inhibition in vivo at 50 mg/kg in test [4] came to 77%. Also, the IC50 (as a rule, the concentration needed to halve the response being measured) in test [5] was 63 nM.
